The values that follow come from ChEMBL document CHEMBL4680135, “Design, synthesis and biological evaluation of indole-2-carboxylic acid derivatives as IDO1/TDO dual inhibitors” (Eur J Med Chem, 2020).

What is called IC50 is the concentration that inhibits the measured activity by half. As usually defined, the inhibition is the change of the read-out against control, counted positive when it falls.

Data set [1] deals with Tryptophan 2,3-dioxygenase (Homo sapiens, UniProt P48775). As to the kind of experiment: Inhibition of recombinant human TDO assessed as reduction in kynurenine formation using L-tryptophan as substrate incubated for 45 mins by microplate reader assay. In outline:
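Purified recombinant human TDO (0.05 μM) in 100 mM potassium phosphate pH 6.5 with 40 mM neutralized ascorbate, 200 μg/mL catalase, 20 μM methylene blue, L-Trp substrate and compound; 37 °C, 45 min. Stopped with 30% TCA, 65 °C 15 min, then 2% p-dimethylaminobenzaldehyde in acetic acid; absorbance 490 nm; IC50 by curve fitting.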

For data set [2], the target named is Indoleamine 2,3-dioxygenase 1 (Homo sapiens, UniProt P14902). As to the kind of experiment: Inhibition of recombinant human IDO1 assessed as reduction in kynurenine formation using L-tryptophan as substrate incubated for 45 mins by microplate reader assay.
Chain of Indoleamine 2,3-dioxygenase 1 (P14902 whole entry): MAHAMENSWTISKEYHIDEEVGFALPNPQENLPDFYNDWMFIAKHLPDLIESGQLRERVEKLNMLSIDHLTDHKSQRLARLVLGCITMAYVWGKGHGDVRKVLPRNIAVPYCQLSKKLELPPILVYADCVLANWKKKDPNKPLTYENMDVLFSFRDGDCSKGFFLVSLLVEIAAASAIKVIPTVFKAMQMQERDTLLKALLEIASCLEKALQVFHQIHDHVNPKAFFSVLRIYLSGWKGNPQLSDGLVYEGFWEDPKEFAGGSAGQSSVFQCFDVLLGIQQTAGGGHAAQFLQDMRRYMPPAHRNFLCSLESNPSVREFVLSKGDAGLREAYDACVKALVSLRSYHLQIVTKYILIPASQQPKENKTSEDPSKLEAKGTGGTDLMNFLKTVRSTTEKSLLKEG
The test system of data set [3] is B16-F10. As to the kind of experiment: Antitumor activity against mouse B16F10 cells xenografted in C57BL6 mouse assessed as tumor growth inhibition at 50 mg/kg, po administered for 19 consecutive days relative to control. The format is functional. To be noted: 456 h, time 19 day, read-out: TGI. In a few lines: (§1)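 B16F10 melanoma cells harvested in saline; 1×10^6 cells injected subcutaneously into C57BL/6 mice on day 0. Mice randomized; daily oral dosing from day 1, compound in 0.5% CMC-Na, vehicle controls given 0.5% CMC-Na orally; cyclophosphamide 100 mg/kg i.p. as reference group.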

For another data set, the system named is T-lymphocyte. As to the kind of experiment: Reversal of IDO1/TDO-mediated suppression of mouse T-lymphocyte proliferation assessed as increase in mytomycin C treated LLC cells stimulated T-cells proliferation at 10 uM incubated for 3 days by Cell Titer Glo luminescent cell viability assay. To be noted: time 3.0 day. It counts as cell-based. In outline:
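Responder T lymphocytes from BALB/c mouse splenocytes (1×10^5/well) in RPMI 1640 with 10% FBS co-cultured with 1×10^4 LLC stimulator cells pretreated with mitomycin C (final 25 µg/mL, 37 °C, 1 h, washed thrice), plus compound; 37 °C, 5% CO₂, 3 days. Proliferation by CellTiter-Glo luminescence; mean of three replicate wells with SEM.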
For orientation: Cellular ATP, detected with luciferase, serves as a proxy for viable cell number.

The test system of data set [4] is B16-F10. Put plainly: Antitumor activity against mouse B16F10 cells xenografted in C57BL/6 mouse assessed as tumor growth inhibition at 100 mg/kg, po administered for 19 consecutive days relative to control. The format is functional. Particulars: 456 h, time 19 day, read-out: TGI. In a few lines: as §1
Data set [5] concerns A 172. Put plainly: Inhibition of IDO1/TDO in IFNgamma-stimulated human A172 cells assessed as reduction in kynurenine formation at 50 uM using L-tryptophan as substrate incubated for 48 hrs by microplate reader analysis relative to control. The format is cell-based. In outline:
(§2)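 A172 cells seeded at 4×10^4/well, next day given compound in 10% serum medium with IFNγ (final 100 ng/mL) and Trp (final 1 mmol/L), 48 h. Supernatant treated with 30% (w/v) TCA, heated 65 °C 15 min, mixed with 2% p-dimethylaminobenzaldehyde in acetic acid; kynurenine pigment read at 490 nm.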

The subject of data set [6] is A 172. As to the kind of experiment: Inhibition of IDO1/TDO in IFNgamma-stimulated human A172 cells assessed as reduction in kynurenine formation at 100 uM using L-tryptophan as substrate incubated for 48 hrs by microplate reader analysis relative to control. The format is cell-based. In outline: as §2
Data set [7] can be described thus: Toxicity in C57BL/6 mouse xenografted with mouse B16F10 cells assessed as body weight loss at 50 to 100 mg/kg, po administered for 19 consecutive days. It counts as organism-based. Particulars: in vivo, 456 h, dose 50-100 mg/kg, time 19 day. In outline: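 B16F10 cells (1×10^6) implanted subcutaneously in C57BL/6 mice on day 0; daily oral treatment from day 1 with compound suspended in 0.5% CMC-Na, vehicle group receiving 0.5% CMC-Na. Body weight of treated mice compared against vehicle control group.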

Active and inactive are the calls of the source. The calls are words filed in the database; no cut-off is given here.

Chain of Tryptophan 2,3-dioxygenase (P48775 whole entry): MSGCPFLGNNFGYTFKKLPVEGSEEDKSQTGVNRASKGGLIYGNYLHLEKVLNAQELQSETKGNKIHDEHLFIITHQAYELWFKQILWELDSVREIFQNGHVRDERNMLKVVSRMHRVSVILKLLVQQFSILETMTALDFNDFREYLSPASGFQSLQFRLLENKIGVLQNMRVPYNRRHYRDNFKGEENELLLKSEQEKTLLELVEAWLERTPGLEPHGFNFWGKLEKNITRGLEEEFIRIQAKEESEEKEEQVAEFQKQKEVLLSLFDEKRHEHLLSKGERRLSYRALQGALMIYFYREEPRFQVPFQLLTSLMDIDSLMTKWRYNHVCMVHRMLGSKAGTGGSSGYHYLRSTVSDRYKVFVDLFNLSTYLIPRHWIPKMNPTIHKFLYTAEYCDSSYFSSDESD

Regarding `CC(=O)Nc1cc(Nc2ccc(F)c(C)c2)c2cc(C(=O)O)[nH]c2c1`, the IC50 is 1.7 µM in data set [1] and 1.83 µM in data set [2].

As for `CC(=O)Nc1cc(Nc2ccc(OC(F)F)cc2)c2cc(C(=O)O)[nH]c2c1`, the figures for the half-maximal inhibitory concentration (IC50) in data set [1] and in data set [2] were 5.5 µM and 3.18 µM, respectively.

Take `CC(=O)Nc1cc(Nc2ccc(F)c(OC(C)C)c2)c2cc(C(=O)O)[nH]c2c1`: the IC50 turned out to be 6.46 µM in data set [1] and 3.09 µM in data set [2].

For the compound `CC(=O)Nc1cc(Nc2ccc(F)c(C3CC3)c2)c2cc(C(=O)O)[nH]c2c1`, the concentration for half-maximal inhibition (IC50) in data set [1] is 5.45 µM; in data set [2], 2.95 µM.

For the compound `CC(=O)Nc1cc(Nc2ccc(F)c(Oc3ccccc3)c2)c2cc(C(=O)O)[nH]c2c1`, the results for the IC50 in data set [1] and in data set [2] were 1.44 µM and 5.83 µM, respectively.

As for `Cc1cc(Nc2ccc(F)c(Cl)c2)c2cc(C(=O)O)[nH]c2c1`, the half-inhibitory concentration (IC50) worked out at 22.5 µM in data set [1] and 35.6 µM in data set [2].

Regarding `CC(=O)Nc1cc(Nc2ccc(F)c(OCC(F)(F)F)c2)c2cc(C(=O)O)[nH]c2c1`, the IC50 in data set [1] came out at 9.63 µM; in data set [2] it was 4.62 µM.

On to `O=C(O)c1cc2c(Nc3cc(Br)ccc3F)ccc(F)c2[nH]1`, for which the results for the concentration for half-maximal inhibition (IC50) in data set [1] and in data set [2] were 41.4 µM and 28.1 µM, respectively.

Take `CCOc1cc(Nc2cc(NC(C)=O)cc3[nH]c(C(=O)O)cc23)ccc1F`: the concentration for half-maximal inhibition (IC50) came to 5.13 µM in data set [1] and 2.2 µM in data set [2].

Regarding `CC(=O)Nc1cc(Nc2ccc(F)cn2)c2cc(C(=O)O)[nH]c2c1`, the 50% inhibitory concentration (IC50) is 11.7 µM in data set [1] and 10.8 µM in data set [2].

Take `COc1ccc(Nc2cc(NC(C)=O)cc3[nH]c(C(=O)O)cc23)cn1`: the IC50 in data set [1] was determined as 3.62 µM; in data set [2] it was 3.41 µM.

`CCNc1cc(Nc2ccc(F)c(Cl)c2)c2cc(C(=O)O)[nH]c2c1`: the concentration for half-maximal inhibition (IC50) was 3.53 µM in data set [1] and 1.75 µM in data set [2].

On to `CC(=O)Nc1cc(Nc2ccc(F)c(OCC3CC3)c2)c2cc(C(=O)O)[nH]c2c1`, for which the IC50 in data set [1] stood at 4.09 µM; in data set [2], 3.11 µM.

Take `COc1ccc(Nc2cc(NC(C)=O)cc3[nH]c(C(=O)O)cc23)cc1`: the IC50 stood at 3.01 µM in data set [1] and 1.71 µM in data set [2].

As to `CC(=O)Nc1cc(Nc2ccc(F)c(Cl)c2)c2cc(C(=O)O)[nH]c2c1`, the figures for the 50% inhibitory concentration (IC50) in data set [1] and in data set [2] were 8.48 µM and 8.4 µM, respectively.

On to `COc1cc(Nc2ccc(F)c3[nH]c(C(=O)O)cc23)cc(OC)c1OC`, for which the IC50 in data set [1] was determined as 23.3 µM; in data set [2], 22.2 µM.

In the case of `O=C(O)c1cc2c(Nc3ccc(F)c(Cl)c3)ccc(F)c2[nH]1`, the IC50 in data set [1] stood at 99.2 µM; in data set [2], 40.7 µM.

For `CC(=O)Nc1cc(Nc2ccc(F)c(-c3ccsc3)c2)c2cc(C(=O)O)[nH]c2c1`, the concentration for half-maximal inhibition (IC50) worked out at 2.53 µM in data set [1] and 3.89 µM in data set [2].

On to `CC(=O)Nc1cc(Nc2ccc(F)c(F)c2)c2cc(C(=O)O)[nH]c2c1`, for which the half-maximal inhibitory concentration (IC50) worked out at 1.55 µM in data set [1] and 1.17 µM in data set [2].

With `O=C(O)c1cc2c(Nc3ccc(F)c(OC(F)(F)F)c3)ccc(F)c2[nH]1`, the IC50 in data set [1] amounted to 16.5 µM; in data set [2] it was 16.3 µM.

In the case of `COc1cc(Nc2cc(NC(C)=O)cc3[nH]c(C(=O)O)cc23)ccc1F`, the 50% inhibitory concentration (IC50) turned out to be 2.49 µM in data set [1] and 1.23 µM in data set [2].

As to `CC(=O)Nc1cc(Nc2ccc(OC(F)(F)F)cc2)c2cc(C(=O)O)[nH]c2c1`, the IC50 in data set [1] was 5.71 µM; in data set [2] it was 23.7 µM.

With `CC(=O)Nc1cc(Nc2ccc(F)nc2)c2cc(C(=O)O)[nH]c2c1`, the IC50 in data set [1] turned out to be 46.1 µM; in data set [2], 38.5 µM.

`O[C@H](C[C@H]1c2c(F)cccc2-c2cncn21)[C@H]1CC[C@H](O)CC1` [NAVOXIMOD]: in data set [1], the half-inhibitory concentration (IC50) turned out to be 0.8 µM.

In the case of `COc1ccc(Nc2cc(NC(C)=O)cc3[nH]c(C(=O)O)cc23)nc1`, the half-maximal inhibitory concentration (IC50) in data set [1] is 5.27 µM; in data set [2] it was 4.73 µM.

On to `O=C(O)c1cc2c(Nc3ccc(F)c4[nH]c(C(=O)O)cc34)ccc(F)c2[nH]1`, for which the IC50 in data set [1] turned out to be 3.48 µM; in data set [2], 2.72 µM.

Turning to `CC(=O)Nc1cc(Nc2cccc3[nH]ncc23)c2cc(C(=O)O)[nH]c2c1`, the figures for the half-inhibitory concentration (IC50) in data set [1] and in data set [2] were 6.78 µM and 7.52 µM, respectively.

Regarding `COc1cc(Nc2cc(NC(C)=O)cc3[nH]c(C(=O)O)cc23)cc(OC)c1OC`, the inhibition in vivo at 50 mg/kg with B16-F10 [3] was determined as 43.2%. The figures for the concentration for half-maximal inhibition (IC50) in data set [1] and in data set [2] were 7.12 µM and 3.18 µM, respectively. In the data set on T-lymphocyte, the outcome was Active. Further, the inhibition in vivo at 100 mg/kg with B16-F10 [4] turned out to be 44.7%. Further, the inhibition was 55.9% with A 172 [5] and 77.7% in the data set on A 172 [6]. Besides, the Activity result in data set [7] is on record as “Non-Toxic”.

In the case of `COc1cc(Nc2ccc(F)c3[nH]c(C(=O)O)cc23)ccc1F`, the concentration for half-maximal inhibition (IC50) was 31.4 µM in data set [1] and 54.4 µM in data set [2].

In the case of `CCCOc1cc(Nc2cc(NC(C)=O)cc3[nH]c(C(=O)O)cc23)ccc1F`, the IC50 in data set [1] is 4.46 µM; in data set [2], 1.48 µM.

Consider `CCNC1=C/C(=N\c2ccc(F)c(Cl)c2)c2cc(C(=O)O)[nH]c2C1=O`, for which the IC50 in data set [1] was 0.025 µM; in data set [2], 0.018 µM.

For the compound `O=C(O)c1cc2c(Nc3ccc(F)c(Br)c3)ccc(F)c2[nH]1`, the figures for the IC50 in data set [1] and in data set [2] were 10.5 µM and 9.93 µM, respectively.

On to `CC(=O)Nc1cc(Nc2ccc(F)c(OC(F)(F)F)c2)c2cc(C(=O)O)[nH]c2c1`, for which the IC50 was found to be 3.62 µM in data set [1] and 1.37 µM in data set [2].

Take `N#Cc1cc(Nc2ccc(F)c(Cl)c2)c2cc(C(=O)O)[nH]c2c1`: the IC50 in data set [1] and in data set [2] was > 100 µM in each case.

On to `COc1ccc(Nc2ccc(F)c(Cl)c2)c2cc(C(=O)O)[nH]c12`, for which the values for the concentration for half-maximal inhibition (IC50) in data set [1] and in data set [2] were 19.5 µM and 32.4 µM, respectively.

`CC(=O)Nc1cc(Nc2ccc(F)c(OCc3ccccc3)c2)c2cc(C(=O)O)[nH]c2c1`: the half-inhibitory concentration (IC50) in data set [1] amounted to 5.24 µM; in data set [2] it was 10 µM.

Regarding `CC(=O)Nc1cc(Nc2ccc(F)cc2)c2cc(C(=O)O)[nH]c2c1`, the IC50 in data set [1] turned out to be 7.69 µM; in data set [2] it was 5.28 µM.

`CC(=O)Nc1cc(Nc2ccc(C(F)(F)F)cc2)c2cc(C(=O)O)[nH]c2c1`: the IC50 was found to be 23.2 µM in data set [1] and 55.5 µM in data set [2].

`O=C(O)c1cc2c(Nc3ccc(F)c(Cl)c3)cc([N+](=O)[O-])cc2[nH]1`: the IC50 in data set [1] and in data set [2] was > 100 µM throughout.
